Screening results deposited in PubChem BioAssay by several laboratories.
TRPC4 agonist – activators of mouse TRPC4 channel; Q9QUQ5; HEK293 TRPC4beta/mu-opioid, Fluo4 calcium fluorescence; active compounds read high; B-score at 10 µM; hit rate 0.49% among 310,000;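 active = B-score above 5 SD of library B-scores, and initial fluorescence ratio not above library mean plus 5 SD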;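 also: positive B-score marks a calcium rise read as TRPC4 activation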
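Material: HEK293 stable line with TRPC4beta plus mu-opioid receptor; technique: Fluo4 calcium-sensitive dye fluorescence, kinetic, 1 Hz baseline; timing: Fluo4 dye loading 45 min at room temperature, 110 s recording; controls: assay buffer as low control, maximal DAMGO as high control; read-out: integrated baseline-normalised fluorescence ratio, converted to per-well B score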
TRPC4 potent – allosterically enhances the mouse TRPC4 cation channel | Q9QUQ5 | HEK293 TRPC4beta/mu-opioid, DAMGO EC20, Fluo-4 Ca2+ flux; active compounds read high | B-score at 10 µM | hit rate 0.42% among 310,000;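 active = B-score of calcium response area above 5 SD of library B-scores, with initial fluorescence ratio within 5 SD of library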;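 also: B-score of integrated fluorescence ratio over time as area under calcium response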
TRPC4 inh – blocks the mouse TRPC4 cation channel. Q9QUQ5. B-score at 10 µM. hit rate 0.39% among 300,000. HEK293 TRPC4beta/mu-opioid, DAMGO-evoked Fluo4 calcium flux; active compounds read low. AID 2247;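 active = B-score over 3 SD under the library average, no early fluorescence shift, positive overall ratio signal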
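Material: HEK293 cells with stable TRPC4beta plus mu-opioid receptor expression / Probe or stimulus: DAMGO in two steps, submaximal then maximal / Compound: single concentration per test compound / Technique: kinetic Fluo4 fluorescence imaging of calcium influx / Read-out: per-well B score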
TRPC6 act – activators of mouse TRPC6 channel; HEK293-TRPC6 membrane potential dye fluorescence; active compounds read high; B-score at 10 µM; Q61143; hit rate 0.13% among 310,000;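 active = B-score of the integrated fluorescence ratio above library mean plus 3 SD, and starting fluorescence ratio within library mean plus 5 SD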;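 also: higher score means more depolarization so channel activation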
Yeast superoxide – yeast age-related superoxide inhibition as caloric restriction mimetic; superoxide response (% of plate mean), % at 10 µM; hit rate 0.18% among 330,000; S. cerevisiae aged cells, superoxide DHE fluorescence; active compounds read low; AID 2690;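 active = superoxide response under a set limit, about three screen SD below normal, cut at about 65% in these data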;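 also: yeast aged for seven days with compound at 30 °C before DHE staining; 100% = average MFI of all compound-treated wells on the plate with controls excluded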
TRPC6 inh – inhibitors of mouse TRPC6 channel; AID 2553; B-score at 10 µM; HEK293-TRPC6, membrane potential dye, ACh-evoked depolarization; active compounds read low; hit rate 1.1% among 310,000; Q61143;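 active = B-score under library mean minus 3 SD, initial fluorescence not abnormally high, positive integrated signal ratio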;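 also: B-score derived from integrated fluorescence ratio over the kinetic read; more negative B-score means stronger inhibition of depolarization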
Starred values were filed as active, the others as inactive; i = inactive; nt = no result shown; ! = not active in a repeat. Sampled rows, rich in hits. Any-hit rate of the full collection: about 2.3%.

SMILES	TRPC4 agonist	TRPC4 potent	TRPC4 inh	TRPC6 act	Yeast superoxide	TRPC6 inh
CSc1ccc2nnc(-c3cccc(F)c3)n2n1	i	21*	i	i	91	i
CC1=CC(=O)C(C(C)C)=C/C1=N/OS(=O)(=O)c1ccccc1	i	21*	i	i	89	i
O=C(C[n+]1cc(-c2ccc(Cl)c(Cl)c2)n2c1CCC2)N1c2ccccc2Sc2ccccc21	i	i	-6*	i	112	i
CNc1oc(-c2ccc(Cl)cc2)nc1C#N	i	i	i	i	111	i
C#CCNC(=O)C1=C[C@H](c2csc3ccccc23)C[C@H](OCc2ccc(CO)cc2)O1	52*	i	i	i	95	i
CC(C)Cc1ccc(CN2CCCC(NC(=O)CCn3cnnn3)C2)cc1 (centres undefined)	104*	i	i	i	92	i
CC(=O)c1ccc(N2CCN(c3ccc(S(=O)(=O)NCCCN(C)C)cc3[N+](=O)[O-])CC2)cc1	i	26*	i	i	88	i
CN1CCN(Cc2nc3ccccc3n2C)CC1CCO (centres undefined)	i	19*	i	i	91	i
CCCCNCCOc1ccccc1-c1ccccc1	i	i	-6*	i	96	i
COc1ccc(Cn2c(=O)c3c(nc(NCCO)n3C)n(C)c2=O)cc1	i	12*	i	i	108	i
CCOC(=O)c1cnc2c(C)cccc2c1Nc1ccc(N2CCOCC2)cc1	i	i	i	i	98	i
CCOc1ccc(NC(=O)CN2CCN(CC(=O)Nc3ccccc3OC)CC2)cc1	i	i	i	i	92	i
COc1cccc(CNC(=O)C(NS(=O)(=O)c2ccc3c(c2)CCN3C(C)=O)C(C)C)c1 (centres undefined)	i	i	i	i	112	i
CCC(C)NCCC(=O)Nc1ccc(Cl)c(S(=O)(=O)Nc2ccc(Cl)cc2)c1 (centres undefined)	i	11*	i	i	99	i
Cc1cccc(OCCCCc2c(C)n[nH]c2C)c1C	i	i	-8*	i	98	i
C/C(=N\NC(=O)COc1cccc2ccccc12)c1cccs1	i	i	i	i	107	i
Nc1ccccc1Nc1ccc([N+](=O)[O-])cc1[N+](=O)[O-]	i	i	i	i	104	i
O=C(NCc1ccc(F)cc1)c1c2c(nc3ccccc13)CCN(Cc1ccccc1)C2	i	i	i	i	94	i
COCCCN1C(=O)N(c2ccccc2)C(=O)C1CC(=O)Nc1ccccc1 (centres undefined)	i	i	i	i	116	i
COc1ccccc1NC(=O)CN(C)S(=O)(=O)c1ccc(F)cc1	i	i	i	i	77	i
CCC(=O)Nc1nnc(S(=O)(=O)N(CC)c2cc(C)cc(C)c2)s1	i	i	i	i	100	i
CCCCCCn1c(N2CCN(c3ccccc3)CC2)nc2c1c(=O)n(C)c(=O)n2C	i	94*	i	i	110	i
Cn1c(=O)c2c(nc(N3CCOCC3)n2CCc2ccccc2)n(C)c1=O	i	i	i	i	99	i
CCOc1cc(/C=C2\SC(=S)N(NS(=O)(=O)c3ccc(C)cc3)C2=O)ccc1O	i	i	i	i	101	i
Cc1ccc(-c2noc(C3CCCCC3)n2)cc1	i	i	i	i	100	i
SMILES	TRPC4 agonist	TRPC4 potent	TRPC4 inh	TRPC6 act	Yeast superoxide	TRPC6 inh
COc1cc2cc(C(=O)N3CCc4ccccc4C3)[nH]c2cc1OC	i	i	i	i	89	i
Cc1ccc(NC2CCCN(C(=O)c3cnc4ccccn4c3=O)C2)cc1C (centres undefined)	i	i	i	i	91	i
Cc1ccc(Cn2c(C3CCCN3c3nc(C)cs3)nc3cc(C(F)(F)F)ccc32)cc1 (centres undefined)	i	i	i	i	97	i
CN(Cc1ccc(F)cc1)S(=O)(=O)c1nnc(NC(=O)c2ccccc2)s1	i	i	i	i	88	i
Cc1cccc(C(=O)NC(=S)NNC(=O)c2ccccc2Cl)c1	294*	i	i	i	174	i
CNCC[C@H](Oc1cccc2ccccc12)c1cccs1	i	i	i	i	109	-5.7*!
Cc1ccc(C(C2=C(O)CC(C)(C)CC2=O)C2C(=O)CC(C)(C)CC2=O)s1 (centres undefined)	i	i	i	i	89	i
COc1ccccc1Oc1nc(C)c(C(C)=O)cc1C#N	i	12*	i	i	131	i
CC(C)c1ccccc1OCCCCCNCCO	i	13*	i	i	131	i
COc1cc(C(=O)N(CCc2ccccc2)C2=CC3CCC(C2)N3C)cc(OC)c1OC (centres undefined)	i	i	-7*	i	85	i
O=C(O)c1cccc(S(=O)(=O)N2CCN(C(c3ccccc3)c3ccccc3)CC2)c1	i	i	-9*	i	92	i
O=C(NCC1COCCO1)c1ccc(OC2CCN(CCc3ccccc3)CC2)cc1 (centres undefined)	i	i	i	i	nt	i
COc1cccc(/C=C2\SC(=S)N(NS(=O)(=O)c3ccc(C)cc3)C2=O)c1OC	i	i	-6*	i	134	i
CCOC(=O)/C(C#N)=N/Nc1ccccc1C#N	i	i	i	i	114	i
Cn1c(=O)c2c(nc(CN3CCc4ccccc4C3)n2Cc2ccc(F)cc2)n(C)c1=O	i	23*	i	i	88	i
CCn1c(NC2CCCCC2)nc2ccccc21	i	i	-6*	i	113	i
COc1ccc2c(c1OC)C(=O)OC2C1c2c(cc3c(c2OC)OCO3)CCN1C (centres undefined)	i	i	i	i	95	i
O=C(Nc1ccccn1)c1ccc2c(c1)S(=O)(=O)c1ccccc1C2=O	i	i	i	i	114	i
CC(C)C(=O)N1CCN(c2ccccc2NC(=O)c2ccco2)CC1	i	i	-10*	i	70	i
